High-throughput results: PubChem BioAssay, Sanford-Burnham Center for Chemical Genomics
This is a sample that favours compounds with a hit; in the whole collection about 0.72% have one here.
hIAP act = human IAP activation. P09923. purified human IAP, CDP-Star luminescence, 30 min; stronger effect = higher value; 1 = vehicle-only enzyme, 0 = enzyme-free background. activation factor at 10 µM. hit rate 0.16% among 330,000. AID 2524;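 active means activation factor of the enzyme at least 2-fold when tested at 20 µM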
Target sequence (P09923 whole entry, looked up): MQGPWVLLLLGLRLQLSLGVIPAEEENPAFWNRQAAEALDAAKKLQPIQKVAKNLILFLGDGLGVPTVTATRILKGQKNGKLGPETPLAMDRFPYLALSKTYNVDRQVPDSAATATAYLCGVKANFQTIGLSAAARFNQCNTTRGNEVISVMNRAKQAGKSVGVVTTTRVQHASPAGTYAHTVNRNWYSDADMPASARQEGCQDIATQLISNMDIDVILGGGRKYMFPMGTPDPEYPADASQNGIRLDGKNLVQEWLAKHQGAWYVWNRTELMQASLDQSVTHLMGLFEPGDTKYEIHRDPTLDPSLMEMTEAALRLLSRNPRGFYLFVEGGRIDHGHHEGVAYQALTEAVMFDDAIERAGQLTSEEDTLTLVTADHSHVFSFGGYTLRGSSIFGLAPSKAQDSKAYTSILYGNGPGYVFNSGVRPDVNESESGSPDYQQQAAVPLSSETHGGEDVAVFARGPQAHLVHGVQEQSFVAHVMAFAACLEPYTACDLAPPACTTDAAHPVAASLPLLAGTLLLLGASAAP
hIAP inh = blocks human intestinal alkaline phosphatase; purified IAP, CDP-Star luminescence, 30 min; inhibition, % at 10 µM; hit rate 0.12% among 330,000; AID 2544;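 active means inhibition reaching a set limit with compound at 10 µM in the primary screen, cut at about 35% in these data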;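 further: plate controls were DMSO wells with enzyme for no effect and no-enzyme buffer wells for full effect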
mIAP block = mouse IAP inhibition. inhibition, % at 10 µM. hit rate 0.2% among 330,000. purified mouse IAP, CDP-Star luminescence, 30 min. AID 2806;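 active means inhibition of at least 40% at 10 µM in the primary screen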;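 further: plate controls were DMSO with enzyme for no effect and no enzyme wells for full effect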
bIAP activator = increases bovine intestinal alkaline phosphatase activity; purified bovine IAP, CDP-star luminescence, 30 min; stronger effect = higher value; fold of DMSO-control signal, blank-subtracted; activation factor at 20 µM; hit rate 0.17% among 200,000; AID 1016;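 active means activation factor of 2 or more at 20 µM, a signal rise over negative controls twice the positive control's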
bIAP inhibitor = intestinal alkaline phosphatase (bovine) inhibition; purified bovine IAP, CDP-star luminescence, 30 min; inhibition, % at 20 µM; 190,000 tested, under 10 active;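 active means over 50% inhibition of intestinal alkaline phosphatase at 20 µM in the single-dose screen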
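System: Purified bovine intestinal alkaline phosphatase (IAP) enzyme | Input: IAP diluted 1/65,000,000 in the well | Also added: CDP-star chemiluminescent phosphatase substrate, 30 µM final | Dosing: 20 µM single dose | Times: Enzyme reaction for 30 min at room temperature | Detection: Luminescence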
mIAP activ = increases mouse intestinal alkaline phosphatase activity; muIAP, CDP-Star luminescence, 30 min; stronger effect = higher value; 1 = vehicle-only enzyme signal, 0 = enzyme-free wells; activation factor at 10 µM; hit rate 0.24% among 330,000;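 active means activation factor of at least 2 at 20 µM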
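System: mouse IAP enzyme. Reagent: CDP-Star chemiluminescent phosphatase substrate. Benchmarks: DMSO wells, no-enzyme wells. Times: 30 min enzyme-substrate-compound incubation at room temperature. Detection: luminescence from enzymatic CDP-Star hydrolysis. Doses: test compounds delivered from DMSO solution.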
mIAP inh conf = mouse IAP inhibition confirmation; inhibition, % at 10 µM; AID 434971; shares compounds with mIAP block; purified mouse IAP, CDP-Star luminescence, 30 min; hit rate 4.7% among 11,000;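 active means inhibition of at least 40% at 10 µM in either of the two replicates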;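 further: plate controls were DMSO wells with enzyme for no effect and buffer wells lacking enzyme for full effect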
* marks the source's active call; other numbers are inactive results; i = inactive; . = no result given.

SMILES | hIAP act | hIAP inh | mIAP block | bIAP activator | bIAP inhibitor | mIAP activ | mIAP inh conf
O=C(Nc1cccc(Cl)c1)Nc1ccc2c(c1)OCO2 | 0.95 | 5 | -162 | 0.8 | 18 | 2.6* | -146
O=C(COC(=O)C1CC1)Nc1nc(-c2ccc(F)c(F)c2)cs1 | 0.97 | 2 | 4 | . | . | 0.96 | .
CC(=O)Nc1ccc(S(=O)(=O)Nc2ccccn2)cc1 | 1.1 | -9 | 9 | 1 | 4 | 0.91 | .
CC[C@H](C)[C@@H](C(=O)NCCCCCCCCCCC(=O)N1CCN(C(=O)OC(C)(C)C)CC1)n1cc(CCCCN=C(NC(=O)OC(C)(C)C)NC(=O)OC(C)(C)C)nn1 | 0.94 | 6 | -125 | . | . | 2.3* | -128
CC(=O)Nc1ccc(S(=O)(=O)N2CCN(S(=O)(=O)N3CCOCC3)CC2)cc1 | 1.1 | -15 | -11 | . | . | 1.1 | .
Cc1ccc(N/C(N)=N/c2nc(C)cc(N3CCCCC3)n2)c(C)c1 | 3.1* | -207 | -270 | 8.4* | i | 3.7* | -322
O=C(NCCCCc1ccccc1)NC[C@@H]1CC[C@@H](Cc2ccc(-c3ccccc3)cc2)O1 | . | . | -371 | . | . | 4.8* | -344
COc1cc(N)c(Cl)cc1C(=O)OCC(=O)Nc1ccc(N2CCOCC2)cc1 | 0.92 | 8 | 0 | . | . | 1 | .
N#Cc1ccc(S(=O)(=O)N2CCC(C(=O)Nc3cccc(C(=O)NC4CC4)c3)CC2)cc1 | 1.1 | -7 | 3 | . | . | 0.97 | .
O=C(c1ccc2nc(-c3ccco3)c(-c3ccco3)nc2c1)N1CCN(c2ccccc2)CC1 | 1 | -5 | 16 | 1 | 1 | 0.84 | .
CC(=NCCCn1ccnc1)c1c(C)[nH]n(-c2ccc([N+](=O)[O-])cc2)c1=O | 0.97 | 3 | 6 | 1 | -2 | 0.94 | .
O=C(CSc1nc2ccccc2c(=O)[nH]1)c1ccc(O)c(O)c1 | 0.93 | 7 | 62* | 0.1 | . | 0.38 | 72*
O=C(NC1CCCCC1)Oc1cc2oc(=O)sc2cc1Br | 0.98 | 2 | 60* | . | . | 0.4 | 81*
COc1ccc(S(=O)(=O)N(C)C[C@H]2Oc3ccc(NC(=O)Nc4ccccc4)cc3C(=O)N([C@H](C)CO)C[C@@H]2C)cc1 | 0.98 | 2 | -208 | . | . | 3.1* | -115
COc1ccc(Cl)cc1NC(=S)NCCC(c1ccccc1)c1ccccc1 | 1.2 | -22 | -298 | 0.9 | 10 | 4* | -107
CCc1cc(Cn2nc(-c3ccccc3)cc2C(=O)O)on1 | 0.88 | 12 | -6 | . | . | 1.1 | .
O=C(CCCN1C(=O)/C(=C/c2ccco2)SC1=S)Nc1cccc(C(=O)O)c1 | 0.94 | 6 | 64* | . | . | 0.36 | 71*
Cc1ccccc1NC1=NC2(CCCC2)N=C(N)N1 | 0.98 | 2 | 3 | 1.1 | -6 | 0.97 | .
COC(=O)c1cc(S(=O)(=O)N2CCN(c3cccc(C)c3C)CC2)c[nH]1 | 1.2 | -19 | -6 | . | . | 1.1 | .
Nc1ncnc2c1C1(CCCCC1)Cc1ccccc1-2 | 0.95 | 5 | -6 | 0.6 | 38 | 1.1 | .
Cc1ccc(-c2csc(N)n2)s1 | 0.77 | 23 | 68* | 1 | 3 | 0.32 | 78*
CCCCCOc1ccc(C(=O)CCC(=O)NNC(=O)c2ccncc2)cc1 | 1.8 | -82 | -178 | . | . | 2.8* | -252
O=c1oc(-c2ccc(O)c(O)c2)cc2cccc(O)c12 | 0.87 | 13 | 23 | . | . | 0.77 | .
